{
  "source": "ChEMBL document CHEMBL5303300",
  "about": "“EUbOPEN Chemogenomics Library - Multiplex” (2023)",
  "key": {"[1]": {"test_system": "HEK-293T", "experiment": "Multiplex assay against HEK293T", "assay_type": "toxicity, cell-based", "details": "human, number of replicates 2", "method_in_brief": "(§1)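 Hoechst33342, BioTracker Green Microtubule Cytoskeleton Dye, MitoTracker Red and Annexin V Alexa Fluor 680 were added to live cells at seeding, and imaging on a CQ1 microscope at 37°C and 5% CO2 followed compound addition. Gating by CellPathfinder machine learning separated cells into Hoechst high-intensity objects or normal cells, then normal cells into healthy, pyknosed or fragmented nuclei, then pyknosed cells into mitotic or apoptotic. Per cents of healthy-nucleus cells are reported for the tubulin, mitochondrial-mass and membrane-permeability phenotypes.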"}, "[2]": {"test_system": "Fibroblast", "experiment": "Multiplex assay against human fibroblast", "assay_type": "toxicity, cell-based", "details": "number of replicates 2", "method_in_brief": "as §1"}, "[3]": {"details": "12 h, 1 µM, compound concentration 1 uM"}, "[4]": {"details": "12 h, 10 µM, compound concentration 10 uM"}, "[5]": {"details": "24 h, 1 µM, compound concentration 1 uM"}, "[6]": {"details": "24 h, 10 µM, compound concentration 10 uM"}, "[7]": {"details": "48 h, 1 µM, compound concentration 1 uM"}, "[8]": {"details": "48 h, 10 µM, compound concentration 10 uM"}},
  "note": "Several values for one entry are separate records, joined by “and”; a condition that tells them apart may be missing. Equal values may be shown once.",
  "data": [
    {"smiles": "CN(C)C/C=C/C(=O)Nc1ccc(C(=O)N2CCCC(Nc3ncc(Cl)c(-c4c[nH]c5ccccc45)n3)C2)cc1", "note": "(configuration not stated)", "values": [
      {"measurement": "Population Apoptotic (%)", "setting": "[1]; [3]", "result": "55% and 71%"},
      {"measurement": "Population Fragmented Nuclei (%)", "setting": "[1]; [3]", "result": "6% and 2%"},
      {"measurement": "Population Healthy Nuclei (%)", "setting": "[1]; [3]", "result": "72% and 69%"},
      {"measurement": "Population Hoechst High Intensity Objects (%)", "setting": "[1]; [3]", "result": "14% and 16%"},
      {"measurement": "Population Membrane Permeable-Phenotype (%)", "setting": "[1]; [3]", "result": "3% and 1%"},
      {"measurement": "Population Mitochondria Different-Phenotype (%)", "setting": "[1]; [3]", "result": "63% and 58%"},
      {"measurement": "Population Mitotic Cells (%)", "setting": "[1]; [3]", "result": "44% and 28%"},
      {"measurement": "Population Normal (%)", "setting": "[1]; [3]", "result": "85% and 83%"},
      {"measurement": "Population Pyknosed Nuclei (%)", "setting": "[1]; [3]", "result": "20% and 28%"},
      {"measurement": "Population Tubulin-Different-Phenotype (%)", "setting": "[1]; [3]", "result": "83% and 79%"},
      {"measurement": "Total Cell Count", "setting": "[1]; [3]", "result": "354 and 300"},
      {"measurement": "Population Apoptotic (%)", "setting": "[1]; [4]", "result": "69% and 84%"},
      {"measurement": "Population Fragmented Nuclei (%)", "setting": "[1]; [4]", "result": "5% and 11%"},
      {"measurement": "Population Healthy Nuclei (%)", "setting": "[1]; [4]", "result": "67% and 68%"},
      {"measurement": "Population Hoechst High Intensity Objects (%)", "setting": "[1]; [4]", "result": "29% and 21%"},
      {"measurement": "Population Membrane Permeable-Phenotype (%)", "setting": "[1]; [4]", "result": "5% and 2%"},
      {"measurement": "Population Mitochondria Different-Phenotype (%)", "setting": "[1]; [4]", "result": "63% and 70%"},
      {"measurement": "Population Mitotic Cells (%)", "setting": "[1]; [4]", "result": "30% and 15%"},
      {"measurement": "Population Normal (%)", "setting": "[1]; [4]", "result": "70% and 78%"},
      {"measurement": "Population Pyknosed Nuclei (%)", "setting": "[1]; [4]", "result": "26% and 20%"},
      {"measurement": "Population Tubulin-Different-Phenotype (%)", "setting": "[1]; [4]", "result": "88% and 85%"},
      {"measurement": "Total Cell Count", "setting": "[1]; [4]", "result": "280 and 375"},
      {"measurement": "Population Apoptotic (%)", "setting": "[1]; [5]", "result": "73% and 75%"},
      {"measurement": "Population Fragmented Nuclei (%)", "setting": "[1]; [5]", "result": "6% and 5%"},
      {"measurement": "Population Healthy Nuclei (%)", "setting": "[1]; [5]", "result": "75% and 74%"},
      {"measurement": "Population Hoechst High Intensity Objects (%)", "setting": "[1]; [5]", "result": "17% and 19%"},
      {"measurement": "Population Membrane Permeable-Phenotype (%)", "setting": "[1]; [5]", "result": "2% and 0%"},
      {"measurement": "Population Mitochondria Different-Phenotype (%)", "setting": "[1]; [5]", "result": "68% and 60%"},
      {"measurement": "Population Mitotic Cells (%)", "setting": "[1]; [5]", "result": "26% and 25%"},
      {"measurement": "Population Normal (%)", "setting": "[1]; [5]", "result": "82% and 80%"},
      {"measurement": "Population Pyknosed Nuclei (%)", "setting": "[1]; [5]", "result": "17% and 20%"},
      {"measurement": "Population Tubulin-Different-Phenotype (%)", "setting": "[1]; [5]", "result": "80% and 68%"},
      {"measurement": "Total Cell Count", "setting": "[1]; [5]", "result": "318 and 268"},
      {"measurement": "Population Apoptotic (%)", "setting": "[1]; [6]", "result": "89% and 91%"},
      {"measurement": "Population Fragmented Nuclei (%)", "setting": "[1]; [6]", "result": "7% and 10%"},
      {"measurement": "Population Healthy Nuclei (%)", "setting": "[1]; [6]", "result": "75% and 71%"},
      {"measurement": "Population Hoechst High Intensity Objects (%)", "setting": "[1]; [6]", "result": "28% and 25%"},
      {"measurement": "Population Membrane Permeable-Phenotype (%)", "setting": "[1]; [6]", "result": "5% and 2%"},
      {"measurement": "Population Mitochondria Different-Phenotype (%)", "setting": "[1]; [6]", "result": "78% and 79%"},
      {"measurement": "Population Mitotic Cells (%)", "setting": "[1]; [6]", "result": "10% and 8%"},
      {"measurement": "Population Normal (%)", "setting": "[1]; [6]", "result": "71% and 74%"},
      {"measurement": "Population Pyknosed Nuclei (%)", "setting": "[1]; [6]", "result": 17, "unit": "%"},
      {"measurement": "Population Tubulin-Different-Phenotype (%)", "setting": "[1]; [6]", "result": "88% and 86%"},
      {"measurement": "Total Cell Count", "setting": "[1]; [6]", "result": "313 and 357"},
      {"measurement": "Population Apoptotic (%)", "setting": "[1]; [7]", "result": "85% and 78%"},
      {"measurement": "Population Fragmented Nuclei (%)", "setting": "[1]; [7]", "result": "9% and 4%"},
      {"measurement": "Population Healthy Nuclei (%)", "setting": "[1]; [7]", "result": "75% and 77%"},
      {"measurement": "Population Hoechst High Intensity Objects (%)", "setting": "[1]; [7]", "result": "22% and 15%"},
      {"measurement": "Population Membrane Permeable-Phenotype (%)", "setting": "[1]; [7]", "result": "0% and 1%"},
      {"measurement": "Population Mitochondria Different-Phenotype (%)", "setting": "[1]; [7]", "result": "76% and 69%"},
      {"measurement": "Population Mitotic Cells (%)", "setting": "[1]; [7]", "result": "14% and 21%"},
      {"measurement": "Population Normal (%)", "setting": "[1]; [7]", "result": "77% and 84%"},
      {"measurement": "Population Pyknosed Nuclei (%)", "setting": "[1]; [7]", "result": "15% and 17%"},
      {"measurement": "Population Tubulin-Different-Phenotype (%)", "setting": "[1]; [7]", "result": "81% and 77%"},
      {"measurement": "Total Cell Count", "setting": "[1]; [7]", "result": "284 and 272"},
      {"measurement": "Population Apoptotic (%)", "setting": "[1]; [8]", "result": "75% and 83%"},
      {"measurement": "Population Fragmented Nuclei (%)", "setting": "[1]; [8]", "result": "8% and 17%"},
      {"measurement": "Population Healthy Nuclei (%)", "setting": "[1]; [8]", "result": 54, "unit": "%"},
      {"measurement": "Population Hoechst High Intensity Objects (%)", "setting": "[1]; [8]", "result": "24% and 26%"},
      {"measurement": "Population Membrane Permeable-Phenotype (%)", "setting": "[1]; [8]", "result": "1% and 5%"},
      {"measurement": "Population Mitochondria Different-Phenotype (%)", "setting": "[1]; [8]", "result": "75% and 70%"},
      {"measurement": "Population Mitotic Cells (%)", "setting": "[1]; [8]", "result": "25% and 16%"},
      {"measurement": "Population Normal (%)", "setting": "[1]; [8]", "result": "75% and 73%"},
      {"measurement": "Population Pyknosed Nuclei (%)", "setting": "[1]; [8]", "result": "36% and 28%"},
      {"measurement": "Population Tubulin-Different-Phenotype (%)", "setting": "[1]; [8]", "result": "83% and 82%"},
      {"measurement": "Total Cell Count", "setting": "[1]; [8]", "result": "362 and 446"},
      {"measurement": "Population Apoptotic (%)", "setting": "[2]; [3]", "result": "40% and 56%"},
      {"measurement": "Population Fragmented Nuclei (%)", "setting": "[2]; [3]", "result": "10% and 12%"},
      {"measurement": "Population Healthy Nuclei (%)", "setting": "[2]; [3]", "result": "68% and 67%"},
      {"measurement": "Population Hoechst High Intensity Objects (%)", "setting": "[2]; [3]", "result": 0, "unit": "%"},
      {"measurement": "Population Membrane Permeable-Phenotype (%)", "setting": "[2]; [3]", "result": "3% and 5%"},
      {"measurement": "Population Mitochondria Different-Phenotype (%)", "setting": "[2]; [3]", "result": "0% and 2%"},
      {"measurement": "Population Mitotic Cells (%)", "setting": "[2]; [3]", "result": "59% and 43%"},
      {"measurement": "Population Normal (%)", "setting": "[2]; [3]", "result": "99% and 100%"},
      {"measurement": "Population Pyknosed Nuclei (%)", "setting": "[2]; [3]", "result": "21% and 20%"},
      {"measurement": "Population Tubulin-Different-Phenotype (%)", "setting": "[2]; [3]", "result": "11% and 13%"},
      {"measurement": "Total Cell Count", "setting": "[2]; [3]", "result": "174 and 157"},
      {"measurement": "Population Apoptotic (%)", "setting": "[2]; [4]", "result": "63% and 53%"},
      {"measurement": "Population Fragmented Nuclei (%)", "setting": "[2]; [4]", "result": "10% and 20%"},
      {"measurement": "Population Healthy Nuclei (%)", "setting": "[2]; [4]", "result": "42% and 50%"},
      {"measurement": "Population Hoechst High Intensity Objects (%)", "setting": "[2]; [4]", "result": 0, "unit": "%"},
      {"measurement": "Population Membrane Permeable-Phenotype (%)", "setting": "[2]; [4]", "result": "0% and 9%"},
      {"measurement": "Population Mitochondria Different-Phenotype (%)", "setting": "[2]; [4]", "result": "21% and 24%"},
      {"measurement": "Population Mitotic Cells (%)", "setting": "[2]; [4]", "result": "36% and 46%"},
      {"measurement": "Population Normal (%)", "setting": "[2]; [4]", "result": 99, "unit": "%"},
      {"measurement": "Population Pyknosed Nuclei (%)", "setting": "[2]; [4]", "result": "46% and 29%"},
      {"measurement": "Population Tubulin-Different-Phenotype (%)", "setting": "[2]; [4]", "result": "78% and 70%"},
      {"measurement": "Total Cell Count", "setting": "[2]; [4]", "result": "131 and 175"},
      {"measurement": "Population Apoptotic (%)", "setting": "[2]; [5]", "result": "76% and 71%"},
      {"measurement": "Population Fragmented Nuclei (%)", "setting": "[2]; [5]", "result": "17% and 12%"},
      {"measurement": "Population Healthy Nuclei (%)", "setting": "[2]; [5]", "result": "49% and 56%"},
      {"measurement": "Population Hoechst High Intensity Objects (%)", "setting": "[2]; [5]", "result": 0, "unit": "%"}
    ]}
  ]
}
